Measured values reported in ChEMBL document CHEMBL1148030, “Substituted 6-amino-4H-[1,2]dithiolo[4,3-b]pyrrol-5-ones: synthesis, structure-activity relationships, and cytotoxic activity on selected human cancer cell lines” (Bioorg Med Chem, 2007).
pIC50: −log10 of the molar value. Activity calls are given as the source filed them. The calls are words filed in the database; no cut-off is given here.

Columns and labels:
Endothelial cell = assay: Induction of apoptosis in human endothelial cells by annexin V apoptosis assay; format: functional, cell-based
NCI-H460 [1] = assay: Cytotoxicity against human H460 cells after 48 hrs by MTT assay; format: functional, cell-based; details: NCI-H460, 48 h
LCC6 = assay: Induction of apoptosis in human LCC6 cells by annexin V apoptosis assay; format: functional, cell-based
[2] = Cytotoxicity against human LCC6 cells after 48 hrs by MTT assay; format: functional, cell-based; details: LCC-6, 48 h
NCI-H460 [3] = assay: Induction of apoptosis in human H460 cells by annexin V apoptosis assay; format: functional, cell-based
SK-MEL-28 [4] = assay: Antitumor activity against VEGF expressing human SK-MEL-28 cells xenografted in mouse assessed as loss of body weight at 5 to 10 mg/kg, ip after 24 days; format: functional, organism-based
Outline: (§1)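 SK-MEL-28 V+ cells (engineered to overexpress VEGF) of over 95% viability were used to grow primary tumours in mice. These tumours were cut into 1 mm³ explants and implanted subcutaneously. Once tumours were palpable, mice were randomized and dosed intraperitoneally for 24 days: daily at 5 or 10 mg/kg, or every second day at 20 mg/kg. Tumours were measured by caliper every 2–5 days. Body weight and histology were assessed for toxicity.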

[5] = Plasma clearance in mouse at 36.8 umol/kg, ip
[6] = Inhibition of tumor growth in human SK-MEL-28V+ cells xenografted in mouse at 20 mg/kg, ip administered every altenative day for 24 days; format: functional; details: 576 h, route intraperitoneal; outline: as §1
[7] = AUC (0 to 480 mins) in mouse at 36.8 umol/kg, ip; details: plasma
[8] = Cmax in mouse at 36.8 umol/kg, ip within 30 mins; details: in vivo
[9] = Half life in mouse at 36.8 umol/kg, ip; details: in vivo
[10] = Tmax in mouse at 36.8 umol/kg, ip; details: in vivo
Mus musculus = assay: Toxicity in VEGF expressing human SK-MEL-28 cells xenografted in mouse assessed as effect on histological indications at 5 to 10 mg/kg, ip daily for 24 days; details: in vivo
SK-MEL-28 [11] = assay: Inhibition of tumor growth in VEGF expressing human SK-MEL-28 cells xenografted in mouse at 10 mg/kg, ip administered every altenative day for 24 days; format: functional; details: SK-MEL-28, ip, 576 h, route intraperitoneal
[12] = Half life in mouse at 38.2 umol/kg, ip; details: in vivo
[13] = AUC (0 to 480 mins) in mouse at 38.2 umol/kg, ip; details: plasma
[14] = Plasma clearance in mouse at 38.2 umol/kg, ip
[15] = Tmax in mouse at 38.2 umol/kg, ip; details: in vivo
[16] = Cmax in mouse at 38.2 umol/kg, ip within 30 mins; details: in vivo

Compound	Activity (Endothelial cell)	pIC50 (NCI-H460 [1])	Activity (LCC6)	pIC50 [2]	Activity (NCI-H460 [3])	other results
CC(C)c1ccc(-n2c3cssc-3c(NC(=O)c3cc(O)c(C(C)C)c(O)c3)c2=O)cc1	Active	6.82	Active	7.40	Active	–
COc1ccc(C(=O)Nc2c3sscc-3n(-c3ccc(OC)cc3OC)c2=O)c(OC)c1	Active	7.96	Active	6.60	Active	–
COc1ccc(-n2c3cssc-3c(NC(C)=O)c2=O)cc1	Active	7.28	Active	6.66	Active	–
COc1ccc(-n2c3cssc-3c(NC(=O)c3cc(F)cc(F)c3)c2=O)c(OC)c1	Active	7.96	Active	6.46	Active	–
COc1ccc(-n2c3cssc-3c(NC(=O)c3cccs3)c2=O)c(OC)c1	Active	8.10	Active	6.68	Active	–
O=C(Nc1c2sscc-2n(Cc2ccccc2)c1=O)c1cc(C(F)(F)F)cc(C(F)(F)F)c1	Active	6.15	Active	5.93	Active	–
COc1ccc(-n2c3cssc-3c(NC(C)=O)c2=O)c(OC)c1	Active	7.52	Active	6.72	Active	–
CC(=O)Nc1c2sscc-2n(Cc2ccccc2)c1=O	Active	6.05	Active	–	Active	–
CC(=O)Nc1c2sscc-2n(-c2ccc(C)cc2)c1=O	Active	7.36	Active	6.66	Active	–
COc1ccc(-n2c3cssc-3c(NC(=O)C(F)(F)F)c2=O)cc1	Active	6.72	Active	6.66	Active	–
COc1ccc(-n2c3cssc-3c(NC(=O)c3cc(C(F)(F)F)cc(C(F)(F)F)c3)c2=O)c(OC)c1	Active	6.89	Active	6.80	Active	Activity (SK-MEL-28 [4]): Active; clearance [5]: 2.9 mL/min/kg; inhibition in vivo at 20 mg/kg [6]: 58%; AUC(0-t) at 8 h [7]: 210 µM·h; Cmax [8]: 57 µM; half-life [9]: 2.67 h; Tmax [10]: 0.5 h; Activity (Mus musculus): Active
CC(=O)O[C@H]1C(=O)[C@@]2(C)[C@H]([C@H](OC(=O)c3ccccc3)[C@]3(O)C[C@H](OC(=O)[C@H](O)[C@@H](NC(=O)c4ccccc4)c4ccccc4)C(C)=C1C3(C)C)[C@]1(OC(C)=O)CO[C@@H]1C[C@@H]2O [PACLITAXEL]	–	–	–	–	–	inhibition in vivo at 10 mg/kg (SK-MEL-28 [11]): 37%
CCCCC(C)C(=O)Nc1c2sscc-2[nH]c1=O (stereo not drawn)	Active	6.70	Active	6.70	Active	–
COc1ccc(-n2c3cssc-3c(NC(=O)C(F)(F)F)c2=O)c(OC)c1	Active	6.77	Active	7.22	Active	–
COc1ccc(-n2c3cssc-3c(NC(=O)c3cc(O)c(C(C)C)c(O)c3)c2=O)c(OC)c1	Active	7.14	Active	7.15	Active	half-life [12]: 1.57 h; AUC(0-t) at 8 h [13]: 102 µM·h; clearance [14]: 6.3 mL/min/kg; Tmax [15]: 3 min; Cmax [16]: 106 µM
COc1ccc(-n2c3cssc-3c(NC(=O)c3ccco3)c2=O)c(OC)c1	Active	7.30	Active	7.55	Active	–
COc1ccc(-n2c3cssc-3c(NC(=O)c3ccc(C(F)(F)F)cc3)c2=O)c(OC)c1	Active	8.15	Active	7.07	Active	–
CC(C)c1c(O)cc(C(=O)Nc2c3sscc-3n(Cc3ccccc3)c2=O)cc1O	Active	6.77	Active	6.60	Active	–
